This is an account of results in ChEMBL document CHEMBL1781902, “Anticancer properties of an important drug lead podophyllotoxin can be efficiently mimicked by diverse heterocyclic scaffolds accessible via one-step synthesis” (2011).

For assay [1], the species on record is Bos taurus. Put plainly: Inhibition of purified bovine tubulin polymerization assessed as microtubule destabilization at 3 uM after 20 mins by fluorescence spectrophotometric analysis relative to control. Summed up:
(§1)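 Purified bovine tubulin was incubated at 37 °C in buffer with 10% glycerol and 1 mM GTP, each agent in a separate run, against a 0.05% DMSO control. Polymerization was followed by fluorescence spectrophotometry for 20 min, reading every 15 s.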

Assay [2] concerns HeLa. Put plainly: Antimitotic activity in human HeLa cells assessed as visible deffect in microtubule organization at 5 nM after 3 hrs by inverted microscopic analysis. Type of assay: functional, cell-based. In a few lines:
(§2)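 HeLa cells in DMEM with 10% fetal calf serum, pyruvate, bicarbonate and PSF were treated 3 h with compound solubilized in DMSO and prediluted in medium, or with 0.1% DMSO carrier. Cells were fixed in methanol at −20°C and blocked 1 h in PBS-5% BSA. They were stained overnight at 4°C for tubulin, Hec1 and Hoechst 33342, then imaged by epifluorescence with structured illumination.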

Another assay concerns MCF7. Put plainly: Antiproliferative activity against human MCF7 cells after 48 hrs by MTT assay. Type of assay: functional. As to conditions: MCF7, 48 h. Summed up: (§3)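 Cells were seeded at 2 × 10^4 cells/mL, allowed to adhere 24 h, then exposed 48 h to a concentration series, with DMSO as control. MTT was added for 2 h at 37 °C, formazan dissolved in DMSO and OD read at 490 nm. GI50 is the concentration giving 50% viability loss versus DMSO; 8 replicates, at least two independent experiments, ± SD.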

Assay [3] is filed under the species Bos taurus. Nature of the assay: Inhibition of purified bovine tubulin polymerization assessed as microtubule destabilization at 25 uM after 20 mins by fluorescence spectrophotometric analysis. Summed up:
as §1

In assay [4] the test system is Jurkat. Put plainly: Induction of apoptosis in human Jurkat cells assessed as cleavage of caspase 3 substrate DEVD-p-nitroanaline 2 hrs by spectrophotometric analysis. It is filed as functional, cell-based. In a few lines:
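Jurkat cells (RPMI-1640, 10% FBS) were treated at 0.1, 0.5 and 1 μM alongside DMSO control. Lysates from 1 × 10^6 cells were normalized by BCA protein assay, then incubated with DEVD-pNA substrate for 2 h at 37 °C. Read at 405 nm and expressed relative to DMSO set as one. Quadruplicates, repeated at least twice.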

For assay [5], the system named is HeLa. Put plainly: Antiproliferative activity against human HeLa cells after 48 hrs by MTT assay. Type of assay: functional. Summed up:
as §3
Background: Formazan colour is commonly taken as a measure of viable cells.

Assay [6] has as its system HeLa. Nature of the assay: Antimitotic activity in human HeLa cells assessed as nucleated microtubule at 10 uM after 3 hrs by inverted microscopic analysis. It is filed as functional, cell-based. Summed up:
(§4)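 HeLa cells in DMEM with 10% fetal calf serum, pyruvate, bicarbonate and PSF were exposed for 3 h to compound diluted from DMSO stock into medium, carrier 0.1% DMSO. Cells were fixed in methanol at −20 °C, blocked 1 h in PBS with 5% BSA, then stained overnight at 4 °C with anti-tubulin, anti-Hec1 and Hoechst 33342. Imaged by epifluorescence microscopy with structured illumination.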

In assay [7] the test system is HeLa. Put plainly: Antimitotic activity in human HeLa cells assessed as disruption of mitotic microtubule organization at 5 nM after 3 hrs by inverted microscopic analysis. Type of assay: functional, cell-based. In a few lines:
as §4

The test system of assay [8] is Jurkat. Put plainly: Induction of apoptosis in human Jurkat cells at 5 to 8 nM after 48 hrs by annexinV-propidium iodide staining based FITC analysis. It is filed as functional, cell-based. In a few lines: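 Jurkat cells plated at 2 × 10^5 cells/mL were exposed for 48 h across a concentration range. They were pelleted, resuspended in HHB containing CaCl2, propidium iodide and Annexin-V-FITC, and labelled 20 min at 37 °C. Annexin-V-positive cells were scored by flow cytometry as % apoptotic. Triplicates, repeated at least twice, ± SD.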

Assay [9] deals with HeLa. Put plainly: Antimitotic activity in human HeLa cells assessed as disruption of interphase microtubule organization at 5 nM after 3 hrs by inverted microscopic analysis. Type of assay: functional, cell-based. Summed up: as §4
Assay [10] has as its system HeLa. Put plainly: Antimitotic activity in human HeLa cells assessed as visible deffect in mitotic spindle formation at 10 uM after 3 hrs by inverted microscopic analysis. It is filed as functional, cell-based. Summed up: as §2
In assay [11] the test system is HeLa. Put plainly: Antimitotic activity in human HeLa cells assessed as disruption of interphase microtubule organization at 10 uM after 3 hrs by inverted microscopic analysis. It is filed as functional, cell-based. Summed up: as §2

Activity calls are given as the source filed them. The calls are words filed in the database; no cut-off is given here.

For the molecule `CC(=O)O[C@H]1C(=O)[C@@]2(C)[C@H]([C@H](OC(=O)c3ccccc3)[C@]3(O)C[C@H](OC(=O)[C@H](O)[C@@H](NC(=O)c4ccccc4)c4ccccc4)C(C)=C1C3(C)C)[C@]1(OC(C)=O)CO[C@@H]1C[C@@H]2O`, the inhibition result in the assay filed under Bos taurus [1] was “inactive”.

Regarding `COc1cc2c(c(OC)c1OC)-c1ccc(OC)c(=O)cc1[C@@H](NC(C)=O)CC2`, in the assay on HeLa [2], the outcome was inactive.

For the molecule `O=C1OCC2=C1C(c1cc(Br)cc(Br)c1)c1cn[nH]c1N2` (racemic), the GI50 in the assay on MCF7 and in the assay on HeLa [5] was 0.025 µM throughout. For the same molecule, the inhibition result in the assay filed under Bos taurus [3] is “Active”. For the same molecule, the result in the assay on Jurkat [4] was Active.

On to `O=C1OCC2=C1C(c1cc(Br)cc(Br)c1O)c1cn[nH]c1N2` (racemic), for which the GI50 worked out at 0.01 µM in the assay on MCF7 and 0.02 µM with HeLa [5]. For the same molecule, the inhibition entry in the assay filed under Bos taurus [3] was “Active”. For the same molecule, the result in the assay with Jurkat [4], in the assay on HeLa [6], in the assay on HeLa [7], in the assay with Jurkat [8] and in the assay on HeLa [9] was Active.

With `COc1cc([C@@H]2c3cc4c(cc3[C@H](O)[C@H]3COC(=O)[C@H]23)OCO4)cc(OC)c1OC` [PODOFILOX], the GI50 with MCF7 is 0.01 µM; in the assay with HeLa [5], 0.02 µM. Also, the inhibition result in the assay listed under Bos taurus [3] is “Active”. The result in the assay on HeLa [10] and in the assay on Jurkat [4] was Active. For the same molecule, the result in the assay with HeLa [11] was inactive.

Usually GI50 stands for the concentration giving 50% growth inhibition. High values mean lower sensitivity of the cells, low ones greater sensitivity of the cells.
